# Calls of active or inactive are those of the source. The calls are words filed in the database; no cut-off is given here.
# What was measured:
# T47D [1] = test: Induction of apoptosis in human T47D cells assessed as caspase activation after 24 hrs by HTS assay; format: functional, cell-based
# Summary of the method: (§1)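 Cell-based caspase HTS assay. Cells plated with various concentrations and incubated 24 h at 37 °C, then given fluorogenic caspase substrate N-(Ac-DEVD)-N'-ethoxycarbonyl-R110. EC50 reported as mean ± SEM of three or more experiments.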
# HCT-116 [2] = test: Induction of apoptosis in human HCT116 cells assessed as caspase activation after 24 hrs by HTS assay; format: functional, cell-based; conditions: HCT-116, 24 h; summary of the method: as §1
# SNU-398 [3] = test: Induction of apoptosis in human SNU398 cells assessed as caspase activation after 24 hrs by HTS assay; format: functional, cell-based; conditions: SNU-398, 24 h; summary of the method: as §1
# [4] = Ratio of AUC (0 to infinity) in C57BL/6 mouse brain to AUC (0 to infinity) in C57BL/6 mouse plasma at 2.5 mg/kg, iv; format: ADME, organism-based; set-up: dose 2.5 mg/kg, route intravenous; conditions: read-out: Ratio AUC
# Summary of the method: (§2)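 Mice given a single iv dose of 2.5 mg/kg. Plasma from blood samples and homogenized whole brain collected over time and analyzed by LC-MS/MS. Brain/plasma ratio is taken from the AUCs of the concentration-time curves.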
# [5] = Drug level in rhesus monkey cerebrospinal fluid; format: ADME, tissue-based, Macaca mulatta; conditions: in vivo
# [6] = Drug level in rhesus monkey cerebrospinal fluid at 7.5 mg/kg, iv after 24 hrs; format: ADME, organism-based, Macaca mulatta; set-up: dose 7.5 mg/kg, route intravenous; conditions: in vivo
# T47D [7] = test: Induction of apoptosis in human T47D cells assessed as S phase DNA content at 5 nM after 48 hrs by using propidium iodide staining by flow cytometry; format: functional
# Summary of the method: (§3)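 T47D cells treated with 5 nM for 24 or 48 h, then stained with propidium iodide. DNA content analysed by flow cytometry, with cells scored in G1, G2/M and subdiploid (sub-G1) populations against untreated control.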
# T47D [8] = test: Induction of apoptosis in human T47D cells assessed as S phase DNA content at 5 nM after 24 hrs by using propidium iodide staining by flow cytometry; format: functional; summary of the method: as §3
# T47D [9] = test: Induction of apoptosis in human T47D cells assessed as G1 phase DNA content at 5 nM after 48 hrs by using propidium iodide staining by flow cytometry; format: functional; summary of the method: as §3
# T47D [10] = test: Induction of apoptosis in human T47D cells assessed as G1 phase DNA content at 5 nM after 24 hrs by using propidium iodide staining by flow cytometry; format: functional; summary of the method: as §3
# T47D [11] = test: Growth inhibition of human T47D cells after 48 hrs by celltiter assay; format: functional
# Summary of the method: (§4)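 Cells ATCC-sourced, in 96-well format, exposed to serial concentrations for 48 h. Survival quantitated by CellTiter-Glo luminescence. GI50 reported as mean ± SEM of three or more experiments.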
# HCT-116 [12] = test: Growth inhibition of human HCT116 cells after 48 hrs by celltiter assay; format: functional; conditions: HCT-116, 48 h; summary of the method: as §4
# SNU-398 [13] = test: Growth inhibition of human SNU398 cells after 48 hrs by celltiter assay; format: functional; conditions: SNU-398, 48 h; summary of the method: as §4
# T47D [14] = test: Induction of apoptosis in human T47D cells assessed as sub-diploid DNA content at 5 nM after 24 hrs by using propidium iodide staining by flow cytometry; format: functional; summary of the method: as §3
# T47D [15] = test: Induction of apoptosis in human T47D cells assessed as sub-diploid DNA content at 5 nM after 48 hrs by using propidium iodide staining by flow cytometry; format: functional; summary of the method: as §3
# T47D [16] = test: Induction of apoptosis in human T47D cells assessed as G2/M DNA content at 5 nM after 24 hrs by using propidium iodide staining by flow cytometry; format: functional; summary of the method: as §3
# Jurkat [17] = test: Induction of apoptosis in human Jurkat cells assessed as sub-diploid DNA content at 10 nM after 18 hrs by flow cytometry; format: functional
# Jurkat [18] = test: Induction of apoptosis in human Jurkat cells assessed as sub-diploid DNA content at 10 nM after 18 hrs by flow cytometry in presence of caspase inhibitor MX-1013; format: functional
# Brain = test: AUC (0 to infinity) in C57BL/6 mouse brain at 2.5 mg/kg, iv; format: ADME, organism-based; set-up: time infinity, dose 2.5 mg/kg, route intravenous; conditions: in vivo; summary of the method: as §2
# MX1 [19] = test: Antitumor activity against human MX1 cells xenografted in Crl:Nu/Nu-nuBR mouse assessed as tumor growth inhibition at 7.5 mg/kg, iv administered once weekly for 3 weeks; format: functional, organism-based; set-up: dose 7.5 mg/kg
# MX1 [20] = test: Antitumor activity against human MX1 cells xenografted in Crl:Nu/Nu-nuBR mouse assessed as tumor growth inhibition at 10 mg/kg, iv administered once weekly for 3 weeks; format: functional, organism-based; set-up: dose 10 mg/kg
# MX1 [21] = test: Antitumor activity against human MX1 cells xenografted in Crl:Nu/Nu-nuBR mouse assessed as tumor growth inhibition at 5 mg/kg, iv administered once weekly for 3 weeks; format: functional, organism-based; set-up: dose 5 mg/kg
# Plasma = test: AUC (0 to infinity) in C57BL/6 mouse plasma at 2.5 mg/kg, iv; format: ADME, organism-based; set-up: time infinity, dose 2.5 mg/kg, route intravenous; conditions: in vivo; summary of the method: as §2
# T47D [22] = test: Induction of apoptosis in human T47D cells assessed as subdiploid DNA content at 5 nM after 48 hrs by using propidium iodide staining by flow cytometry
EC50 (T47D [1]) [nM],EC50 (HCT-116 [2]) [nM],EC50 (SNU-398 [3]) [nM],Compound,also measured
180,250,170,Cc1nc(N(C)c2ccc(N)cc2)c2ccccc2n1,Kp [4]: 0.9
9,9,10,COc1ccc(N(C)c2nc(N(C)C(C)=O)nc3ccccc23)cc1,–
420,630,390,Cc1nc(N(C)c2ccc(F)cc2)c2ccccc2n1,–
8,9,5,CNc1nc(N(C)c2ccc(OC)cc2)c2ccccc2n1,–
23,36,20,COc1ccc(N(C)c2nc(NN)nc3ccccc23)cc1,–
15,33,20,Cc1nc(N(C)c2ccc(N(C)C)nc2)c2ccccc2n1,–
1800,2600,2000,COc1ccc(N(C)c2nc(CN(C)C)nc3ccccc23)cc1,–
15,43,33,COc1ccc(N(C)c2nc(N(C)C)nc3ccccc23)cc1,Kp [4]: 4
4,4,4,CCOc1ccc(N(C)c2nc(C)nc3ccccc23)cc1,–
2,2,2,COc1ccc(N(C)c2nc(Cl)nc3ccccc23)cc1,–
48,48,–,COc1ccc(N(C)c2nc(CCl)nc3ccccc23)cc1,–
2,2,1,COc1ccc(N(C)c2nc(CF)nc3ccccc23)cc1,–
11,12,11,Cc1nc(N(C)c2ccc(N=[N+]=[N-])cc2)c2ccccc2n1,–

# Second part, the molecule before the results:
Compound,EC50 (T47D [1]) [nM],EC50 (HCT-116 [2]) [nM],EC50 (SNU-398 [3]) [nM],also measured
COc1ccc(N(C)c2nc(NC/C=C(\C)CCC=C(C)C)nc3ccccc23)cc1,290,460,270,–
Cc1ccc(NC(=O)c2ccc(CN3CCN(C)CC3)cc2)cc1Nc1nccc(-c2cccnc2)n1 [IMATINIB],–,–,–,Drug uptake [5]: 5%
COc1ccc(N(C)c2nc(C)nc3ccccc23)c(F)c1,4,4,4,–
Cc1nc(N(C)c2ccc(O)cc2)c2ccccc2n1,86,130,–,–
COc1ccc(N(C)c2nc(C)nc3ccccc23)cc1OC,10,14,13,–
COc1ccc(N(C)c2nc(CO)nc3ccccc23)cc1,2,4,2,–
COc1ccc(N(C)c2nc(C)nc3ccccc23)nc1,16,44,18,–
COc1ccc(S(=O)(=O)Nc2cccnc2Nc2ccc(O)cc2)cc1 [ABT-751],–,–,–,Drug uptake [6]: 1.1%
Cc1nc(N(C)c2ccc([N+](=O)[O-])cc2)c2ccccc2n1,740,1300,620,–
CCc1ccc(N(C)c2nc(C)nc3ccccc23)cc1,31,26,–,–
CC(=O)Nc1ccc(N(C)c2nc(C)nc3ccccc23)cc1,59,83,66,Kp [4]: 0.74
Cc1nc(N(C)c2ccc(OC(F)F)cc2)c2ccccc2n1,9,11,–,–
Cc1nc(N(C)c2ccc(N(C)C)cc2)c2ccccc2n1,16,19,–,–
CSc1ccc(N(C)c2nc(C)nc3ccccc23)cc1,3,3,–,–
COc1ccc(N(C)c2nc(C)nc3ccccc23)cn1,–,–,–,Kp [4]: 5.8
COc1ccc(N(C)c2nc(C)nc3ccccc23)cc1F,2,2,2,–
COc1ccc(N(C)c2nc(C)nc3ccccc23)cc1 [VERUBULIN],–,3,2,Activity (T47D [7]): 16%; Activity (T47D [8]): 10%; Activity (T47D [9]): 14%; Activity (T47D [10]): 15%; GI50 (T47D [11]): 6 nM; GI50 (HCT-116 [12]): 6 nM; GI50 (SNU-398 [13]): 3 nM; Activity (T47D [14]): 15%; Activity (T47D [15]): 34%; Activity (T47D [16]): 58%; Activity (Jurkat [17]): 68%; Activity (Jurkat [18]): 11%; AUC (Brain): 11459 ng/mL; Activity (MX1 [19]): Active; Activity (MX1 [20]): Active; Activity (MX1 [21]): Active; AUC (Plasma): 686 ng/mL; Kp [4]: 16; Activity (T47D [22]): 34%
COc1cnc(N(C)c2nc(C)nc3ccccc23)cn1,53,75,49,Kp [4]: 1.9

# — ChEMBL document CHEMBL1153393, “Discovery of N-(4-methoxyphenyl)-N,2-dimethylquinazolin-4-amine, a potent apoptosis inducer and efficacious anticancer agent with high blood brain barrier penetration” (J Med Chem, 2009)
